ChEMBL document CHEMBL4765291, “Design, synthesis and biological evaluation of novel 3,4-dihydro-2(1H)-quinolinone derivatives as potential chitin synthase inhibitors and antifungal agents” (Eur J Med Chem, 2020)
pIC50: −log10 of the molar value. ≈ marks a conversion by molar mass, not a printed value.

How the values were obtained:
[1] = system: Pseudomonas aeruginosa; experiment: Antibacterial activity against Pseudomonas aeruginosa ATCC 9027; format: functional
How it was run: (§1)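 Two-fold serial broth dilution in 96-well plates following National Committee standards; compounds tested at different concentrations. Medium: beef extract peptone (1% peptone, 0.3% beef extract, 0.5% NaCl). Incubation 18–24 h. MIC recorded; streptomycin and norfloxacin as control drugs; each group tested in triplicate.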

[2] = system: Aspergillus fumigatus; experiment: Antifungal activity against Aspergillus fumigatus GIMCC 3.19 incubated for 48 hrs by two-fold broth dilution analysis; format: functional
How it was run: (§2)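 Stock solutions in DMSO, diluted to 0.25–512 µg/mL; two-fold serial broth dilution in 96-well plates. Fungi grown on modified Sabouraud chloramphenicol agar (1% peptone, 2% glucose, […]). Incubated 48 h at 37 °C, then MIC (µg/mL) recorded. Fluconazole and polyoxin B as positive controls; each group tested in triplicate.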

[3] = system: Escherichia coli; experiment: Antibacterial activity against Escherichia coli JM 109
[4] = system: Proteus vulgaris; experiment: Antibacterial activity against Bacillus proteus ATCC 8427; format: functional; how it was run: as §1
[5] = system: Aspergillus flavus; experiment: Antifungal activity against Aspergillus flavus ATCC 16870 incubated for 48 hrs by two-fold broth dilution analysis; format: functional; how it was run: as §2
[6] = system: Cryptococcus neoformans; experiment: Antifungal activity against Cryptococcus neoformans ATCC 32719 incubated for 48 hrs by two-fold broth dilution analysis; format: functional; how it was run: as §2
[7] = system: Candida tropicalis; experiment: Inhibition of Candida tropicalis ATCC 750 chitin synthase at 300 ug/ml using UDP-GlcNAc as substrate relative to control; conditions: dose 300.0 µg/ml
How it was run: (§3)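 Chitin synthase prepared from C. tropicalis ATCC 750 by low- and high-speed centrifugation. DMSO stocks (10 mg/mL) diluted in 50 mM Tris-HCl pH 7.5; test concentrations 300–9.375 µg/mL. Chitin synthesized in WGA-coated wells, bound with WGA-HRP, washed, developed with TMB/H2O2, stopped with 2 M H2SO4, OD read. Duplicate; polyoxin B positive control.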

[8] = system: Candida albicans; experiment: Antifungal activity against Candida albicans ATCC 76615 incubated for 48 hrs by two-fold broth dilution analysis; format: functional; how it was run: as §2
[9] = system: Staphylococcus aureus; experiment: Antibacterial activity against methicillin-resistant Staphylococcus aureus N. 315; format: functional
How it was run: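 Two-fold serial broth dilution in 96-well plates per national clinical standard; beef extract peptone medium (1% peptone, 0.3% beef extract, 0.5% NaCl, […]). Compounds from DMSO stock diluted to test concentrations; incubation 18–24 h. MIC recorded; each group tested independently in triplicate.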

[10] = system: Staphylococcus aureus; experiment: Antibacterial activity against Staphylococcus aureus ATCC 25923; format: functional; how it was run: as §1
[11] = system: Bacillus subtilis; experiment: Antibacterial activity against Bacillus subtilis ATCC 6633; format: functional; how it was run: as §1
[12] = system: Candida albicans; experiment: Antifungal activity against Candida albicans ATCC 90023 incubated for 48 hrs by two-fold broth dilution analysis; format: functional; how it was run: as §2
[13] = Inhibition of Candida tropicalis ATCC 750 chitin synthase using UDP-GlcNAc as substrate; how it was run: as §3

| SMILES | MIC [1] [µg/mL] | MIC [2] [µg/mL] | MIC [3] [µg/mL] | MIC [4] [µg/mL] | MIC [5] [µg/mL] | MIC [6] [µg/mL] | inhibition [7] [%] | MIC [8] [µg/mL] | MIC [9] [µg/mL] | MIC [10] [µg/mL] | MIC [11] [µg/mL] | MIC [12] [µg/mL] | pIC50 [13] |
| --- | --- | --- | --- | --- | --- | --- | --- | --- | --- | --- | --- | --- | --- |
| O=C(/C=C/C(=O)NC1Cc2ccccc2NC1=O)Nc1ccc([N+](=O)[O-])cc1 (configuration not stated) | 512 (≈ 1350 µM) | 4 (≈ 10.5 µM) | 256 (≈ 673 µM) | 256 (≈ 673 µM) | 2 (≈ 5.26 µM) | 8 (≈ 21 µM) | 65.2 | 8 (≈ 21 µM) | 256 (≈ 673 µM) | 128 (≈ 337 µM) | 256 (≈ 673 µM) | 2 (≈ 5.26 µM) | 3.46 |
| O=C(/C=C/C(=O)NC1Cc2ccccc2NC1=O)Nc1ccccc1Br (configuration not stated) | 512 (≈ 1240 µM) | 8 (≈ 19.3 µM) | 512 (≈ 1240 µM) | 512 (≈ 1240 µM) | 2 (≈ 4.83 µM) | 32 (≈ 77.2 µM) | 39.9 | 4 (≈ 9.66 µM) | 256 (≈ 618 µM) | 128 (≈ 309 µM) | 512 (≈ 1240 µM) | 2 (≈ 4.83 µM) | – |
| O=C(/C=C/C(=O)NC1Cc2ccccc2NC1=O)Nc1ccc(F)c(F)c1 (configuration not stated) | 512 (≈ 1380 µM) | 8 (≈ 21.5 µM) | 512 (≈ 1380 µM) | 512 (≈ 1380 µM) | 8 (≈ 21.5 µM) | 16 (≈ 43.1 µM) | 66.5 | 4 (≈ 10.8 µM) | 512 (≈ 1380 µM) | 256 (≈ 689 µM) | 512 (≈ 1380 µM) | 2 (≈ 5.39 µM) | 3.47 |
| O=C(/C=C/C(=O)NC1Cc2ccccc2NC1=O)Nc1ccccc1[N+](=O)[O-] (configuration not stated) | 256 (≈ 673 µM) | 8 (≈ 21 µM) | 256 (≈ 673 µM) | 256 (≈ 673 µM) | 4 (≈ 10.5 µM) | 4 (≈ 10.5 µM) | 53.3 | 4 (≈ 10.5 µM) | 256 (≈ 673 µM) | 128 (≈ 337 µM) | 256 (≈ 673 µM) | 2 (≈ 5.26 µM) | 3.49 |
| O=C(/C=C/C(=O)NC1Cc2ccccc2NC1=O)Nc1ccccc1 (configuration not stated) | 256 (≈ 763 µM) | 4 (≈ 11.9 µM) | 512 (≈ 1530 µM) | 256 (≈ 763 µM) | 4 (≈ 11.9 µM) | 4 (≈ 11.9 µM) | 35.7 | 4 (≈ 11.9 µM) | 256 (≈ 763 µM) | 256 (≈ 763 µM) | 256 (≈ 763 µM) | 2 (≈ 5.96 µM) | – |
| O=C(/C=C/C(=O)NC1Cc2ccccc2NC1=O)Nc1cccc2ccccc12 (configuration not stated) | 256 (≈ 664 µM) | 4 (≈ 10.4 µM) | 512 (≈ 1330 µM) | 256 (≈ 664 µM) | 8 (≈ 20.8 µM) | 4 (≈ 10.4 µM) | 27.8 | 2 (≈ 5.19 µM) | 256 (≈ 664 µM) | 256 (≈ 664 µM) | 256 (≈ 664 µM) | 2 (≈ 5.19 µM) | – |
| O=C(/C=C/C(=O)NC1Cc2ccccc2NC1=O)Nc1cccc(Br)c1 (configuration not stated) | 256 (≈ 618 µM) | 4 (≈ 9.66 µM) | 256 (≈ 618 µM) | 256 (≈ 618 µM) | 4 (≈ 9.66 µM) | 32 (≈ 77.2 µM) | 45.2 | 2 (≈ 4.83 µM) | 512 (≈ 1240 µM) | 128 (≈ 309 µM) | 256 (≈ 618 µM) | 1 (≈ 2.41 µM) | – |
| O=C(/C=C/C(=O)NC1Cc2ccccc2NC1=O)Nc1cccc([N+](=O)[O-])c1 (configuration not stated) | 512 (≈ 1350 µM) | 8 (≈ 21 µM) | 128 (≈ 337 µM) | 256 (≈ 673 µM) | 4 (≈ 10.5 µM) | 4 (≈ 10.5 µM) | 49.3 | 4 (≈ 10.5 µM) | 256 (≈ 673 µM) | 128 (≈ 337 µM) | 256 (≈ 673 µM) | 2 (≈ 5.26 µM) | – |
| O=C(/C=C/C(=O)NC1Cc2ccccc2NC1=O)Nc1ccc(Cl)cc1 (configuration not stated) | 512 (≈ 1380 µM) | 8 (≈ 21.6 µM) | 256 (≈ 692 µM) | 512 (≈ 1380 µM) | 4 (≈ 10.8 µM) | 4 (≈ 10.8 µM) | 50.5 | 4 (≈ 10.8 µM) | 512 (≈ 1380 µM) | 128 (≈ 346 µM) | 256 (≈ 692 µM) | 2 (≈ 5.41 µM) | – |
| CN[C@@H]1[C@H](O[C@H]2[C@H](O[C@H]3[C@H](O)[C@@H](O)[C@H](N=C(N)N)[C@@H](O)[C@@H]3N=C(N)N)O[C@@H](C)[C@]2(O)C=O)O[C@@H](CO)[C@H](O)[C@H]1O [STREPTOMYCIN] | 8 (≈ 13.8 µM) | – | 32 (≈ 55 µM) | 16 (≈ 27.5 µM) | – | – | – | – | 16 (≈ 27.5 µM) | 32 (≈ 55 µM) | 8 (≈ 13.8 µM) | – | – |
